Only some compounds are listed: those with a hit (about 1.5% of all), similar ones and a draw of the others.
FLuc inhib CS = counter-screen for luciferase assay inhibitors: firefly luciferase inhibition. ATPLite firefly luciferase biochemical luminescence, 10 min. AID 1006. inhibition, % at 10 µM. 200,000 compounds, 1.5% hits. P08659;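 active = inhibition above about 50% when tested at 10 µM, limit read from the data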
Target sequence (P08659 whole entry, looked up): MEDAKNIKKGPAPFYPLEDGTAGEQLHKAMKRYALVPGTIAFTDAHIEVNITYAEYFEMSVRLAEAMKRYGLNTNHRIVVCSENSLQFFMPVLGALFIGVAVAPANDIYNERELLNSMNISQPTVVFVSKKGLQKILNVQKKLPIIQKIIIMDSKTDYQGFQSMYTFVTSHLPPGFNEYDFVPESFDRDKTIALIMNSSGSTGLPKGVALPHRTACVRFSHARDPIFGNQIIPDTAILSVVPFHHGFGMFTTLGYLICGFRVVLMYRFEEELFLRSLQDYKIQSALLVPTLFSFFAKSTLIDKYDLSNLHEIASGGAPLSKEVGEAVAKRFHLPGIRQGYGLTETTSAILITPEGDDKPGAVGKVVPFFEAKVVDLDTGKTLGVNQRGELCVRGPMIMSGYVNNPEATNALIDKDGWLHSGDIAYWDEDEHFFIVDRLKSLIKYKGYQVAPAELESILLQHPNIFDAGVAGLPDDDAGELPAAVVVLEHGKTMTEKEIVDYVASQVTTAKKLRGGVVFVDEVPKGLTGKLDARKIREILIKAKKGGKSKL
FLuc stim CS = firefly luciferase counter-screen for stimulation assays. activation factor at 10 µM. 200,000 tested, under 10 active. ATPlite luciferase biochemical, luminescence, 10 min; 0 = ATP-free wells, 1 = DMSO control;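 active = luciferase activation factor, scaled between plate controls, of at least 2 with compound at 10 µM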
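System: cell-free luciferase reagent; medium: PBS as buffer for the ATP substrate; doses: test compounds dosed from 2 mM stocks in 100% DMSO; incubation: 10 min, room temperature; measured by: luminescence from luciferase reaction; read-out: luciferase activation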
PPC-1+TRAIL kill = kills PPC-1 cancer cells in the presence of TRAIL; AID 1443; 220,000 compounds, 0.41% hits; cell killing (% activity), % at 4 µM or 5 µM; PPC-1 cells + TRAIL, ATPLite viability luminescence;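 active = cell killing above 50% in the first pass at 4 µM, then a duplicate retest at 5 µM averaging 50% or more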
TRAIL sens C8 = caspase-8 TRAIL sensitization; NB7+C8 cells + TRAIL, ATPlite viability luminescence; inhibition (viability loss, TRAIL sensitization), % at 10 µM; 360,000 compounds, 1% hits; AID 624354;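 active = compounds causing at least 50% loss of cell viability in the single-dose screen, relative to plate controls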
Numbers stand for hits.

How did COC(=O)c1ccc2c(c1)C(C)(C)C(/C=C/c1ccc(O)cc1)=[N+]2C do in these assays?
FLuc inhib CS: inactive; FLuc stim CS: inactive; PPC-1+TRAIL kill: inactive; TRAIL sens C8: 52

How did COc1ccc2c(c1OC)C(=O)OC2n1c(O)c(N=NC(C)=O)c2ccccc21 (configuration not stated) do in these assays?
PPC-1+TRAIL kill: inactive; TRAIL sens C8: inactive

Results for CCN1CCC(O)(/C=C/c2ccc(C(C)C)cc2)C(C(=O)/C=C/c2ccc(C(C)C)cc2)C1 (configuration not stated) ?
TRAIL sens C8: 87

What do the screens show for `Cc1c(-c2ccccn2)c(=O)[nH]n1-c1ccc(F)cc1`?
FLuc inhib CS: 61; FLuc stim CS: inactive; PPC-1+TRAIL kill: inactive; TRAIL sens C8: inactive

Results for Nc1nc(N)c2cc(Sc3cccc(C(F)(F)F)c3)ccc2n1 ?
TRAIL sens C8: 73

How did COc1cc(OC)nc(Nc2nc(C(N)Cc3ccc(C(F)(F)F)cc3)cs2)n1 (configuration not stated) do in these assays?
TRAIL sens C8: 80

How did O=C(C[C@H]1C/C=C\CCC(=O)OC[C@H]2CCCN2C1=O)NCCO do in these assays?
TRAIL sens C8: inactive

What do the screens show for `Cc1ccc(CN2[C@@H](Cc3ccccc3)C(=O)CS2(=O)=O)cc1`?
TRAIL sens C8: 64

Results for Cc1cc(C)n(/N=C/c2ccccc2O)c(=O)c1 ?
FLuc inhib CS: inactive; FLuc stim CS: inactive; PPC-1+TRAIL kill: inactive; TRAIL sens C8: inactive

How did C/C(=N\NC(=O)c1ccccc1F)c1cccc(NC(=O)c2ccc(C)cc2)c1 do in these assays?
TRAIL sens C8: 59

How did COc1ccccc1N1CCN(Cc2cc(=O)c(OCC(=O)NC(C)C)co2)CC1 do in these assays?
TRAIL sens C8: inactive

How did COc1ccc(/C=N/c2c(-c3ccco3)nc3ccccn23)cc1OC do in these assays?
FLuc inhib CS: 79.6; FLuc stim CS: inactive; PPC-1+TRAIL kill: inactive; TRAIL sens C8: inactive

What do the screens show for `COc1ccc(/C=N/Nc2ncccc2[N+](=O)[O-])c(OC)c1`?
FLuc inhib CS: 63; FLuc stim CS: inactive; PPC-1+TRAIL kill: inactive; TRAIL sens C8: inactive

What do the screens show for `Cc1ccc2cc(/C=N/Nc3nc4ccccc4[nH]3)c(Cl)nc2c1`?
FLuc inhib CS: 94; FLuc stim CS: inactive; PPC-1+TRAIL kill: inactive; TRAIL sens C8: 87

How did Cc1ccc(/C=C/C2=NN(C)C(=O)CC2)cc1 do in these assays?
FLuc inhib CS: 78; FLuc stim CS: inactive; PPC-1+TRAIL kill: inactive; TRAIL sens C8: 53

How did CN(C(=O)c1ccc(NC(=O)Cc2cccc(NC(=O)C3CCCN(S(=O)(=O)c4cccc([N+](=O)[O-])c4)C3)c2)cc1)C1CC1 (configuration not stated) do in these assays?
TRAIL sens C8: 54

How did CCC(=O)N1CCCc2cc(S(=O)(=O)N3CCN(c4ccccc4F)CC3)ccc21 do in these assays?
FLuc inhib CS: inactive; FLuc stim CS: inactive; PPC-1+TRAIL kill: inactive; TRAIL sens C8: 83.2

How did Cc1ccc(C(=O)O/N=C(\N)Cc2cccs2)c(Cl)c1 do in these assays?
TRAIL sens C8: 96

What do the screens show for `O=C(Nc1nc2ccccc2[nH]1)c1cccs1`?
FLuc inhib CS: 69; FLuc stim CS: inactive; PPC-1+TRAIL kill: inactive; TRAIL sens C8: inactive

How did O/N=C/c1cccc[n+]1CCCCCC[n+]1ccccc1/C=N/O do in these assays?
TRAIL sens C8: inactive

What do the screens show for `C#CCN(C[C@@H]1[C@@H](OC(=O)Nc2cccs2)[C@@H](OC(=O)Nc2cccs2)Cn2c(=O)ccc(=O)n21)S(=O)(=O)c1ccc(C)cc1`?
TRAIL sens C8: 86.2

How did CCCCCCCCCCCCCCCC[n+]1ccc(C(N)=O)cc1 do in these assays?
FLuc inhib CS: inactive; FLuc stim CS: inactive; PPC-1+TRAIL kill: inactive; TRAIL sens C8: 71

What do the screens show for `Cc1ccccc1Oc1cc(-n2ncc(Cl)c(Cl)c2=O)ncn1`?
FLuc inhib CS: inactive; FLuc stim CS: inactive; PPC-1+TRAIL kill: inactive; TRAIL sens C8: 96.7

How did Cc1ccc(-c2noc(CCC(=O)NCC3CCCO3)n2)cc1 (configuration not stated) do in these assays?
FLuc inhib CS: inactive; FLuc stim CS: inactive; PPC-1+TRAIL kill: inactive; TRAIL sens C8: inactive

What do the screens show for `Cc1ccsc1/C=N/NC(=O)c1sccc1C`?
FLuc inhib CS: inactive; FLuc stim CS: inactive; PPC-1+TRAIL kill: inactive; TRAIL sens C8: inactive

How did Cc1ccc(-c2noc(=O)n2CC(=O)c2ccc(Cl)cc2)cc1 do in these assays?
FLuc inhib CS: inactive; FLuc stim CS: inactive; PPC-1+TRAIL kill: inactive; TRAIL sens C8: inactive

How did COc1ccc(C2CC(c3cccs3)=NN2C(=O)c2ccccc2)cc1OC (configuration not stated) do in these assays?
TRAIL sens C8: inactive

How did COc1ccc(C)cc1NC(=O)NCc1ccc(F)cc1 do in these assays?
FLuc inhib CS: 58; FLuc stim CS: inactive; PPC-1+TRAIL kill: inactive; TRAIL sens C8: inactive

Results for COc1ccc(/C=N/Nc2nc3ccccc3[nH]2)cc1OC ?
FLuc inhib CS: inactive; FLuc stim CS: inactive; PPC-1+TRAIL kill: inactive; TRAIL sens C8: inactive

How did CCC(=O)NC(c1ccc(C)cc1)c1cc([N+](=O)[O-])c2cccnc2c1O (configuration not stated) do in these assays?
FLuc inhib CS: inactive; FLuc stim CS: inactive; PPC-1+TRAIL kill: inactive; TRAIL sens C8: 53.6

How did COc1cc(/C=C/c2ccc(O)cc2)cc(OC)c1 do in these assays?
FLuc inhib CS: inactive; FLuc stim CS: inactive; PPC-1+TRAIL kill: inactive; TRAIL sens C8: inactive

How did CN(N)c1nc(-c2ccccc2)nnc1C(F)(F)F do in these assays?
FLuc inhib CS: inactive; FLuc stim CS: inactive; PPC-1+TRAIL kill: inactive; TRAIL sens C8: inactive

Results for CCCCCCCCCC(=O)OCC(O)CO (configuration not stated) ?
FLuc inhib CS: inactive; FLuc stim CS: inactive; PPC-1+TRAIL kill: inactive; TRAIL sens C8: inactive

Results for Cc1cccc(-n2ncc3c(NC4CCCCC4)ncnc32)c1 ?
FLuc inhib CS: 70; FLuc stim CS: inactive; PPC-1+TRAIL kill: inactive; TRAIL sens C8: 73

How did CC(OC(=O)c1nn(C(C)C)c(=O)c2ccccc12)C(=O)Nc1ncc(Cl)cc1Cl (configuration not stated) do in these assays?
FLuc inhib CS: inactive; FLuc stim CS: inactive; PPC-1+TRAIL kill: inactive; TRAIL sens C8: inactive

How did O=C1c2ccccc2C(=O)C1c1nccc2ccccc12 do in these assays?
FLuc inhib CS: 90; FLuc stim CS: inactive; PPC-1+TRAIL kill: inactive; TRAIL sens C8: 89

How did O=C(N=Nc1c(O)[nH]c2ccccc12)c1cccs1 do in these assays?
FLuc inhib CS: 89; FLuc stim CS: inactive; PPC-1+TRAIL kill: inactive; TRAIL sens C8: 62

What do the screens show for `O=C(Sc1ccc(Cl)cc1)c1ccccn1`?
TRAIL sens C8: inactive

What do the screens show for `O=S(=O)(Nc1nc2ccccc2nc1N1CCc2ccccc2C1)c1ccc(Br)cc1`?
FLuc inhib CS: inactive; FLuc stim CS: inactive; PPC-1+TRAIL kill: 56; TRAIL sens C8: 61

How did C/C(=N\NC(=O)c1ccc(Cl)cc1)c1cccnc1 do in these assays?
TRAIL sens C8: inactive

How did C=CCn1c(C)cc(C2=NNC(=Nc3ccc(C)cc3)SC2)c1C do in these assays?
FLuc inhib CS: inactive; FLuc stim CS: inactive; PPC-1+TRAIL kill: inactive; TRAIL sens C8: inactive

Results for O=C(/C=C/c1c[nH]c2ccccc12)c1ccccc1 ?
FLuc inhib CS: inactive; FLuc stim CS: inactive; PPC-1+TRAIL kill: inactive; TRAIL sens C8: inactive

How did Cc1nc(-c2ccc(NC(=O)c3ccc(Br)o3)cc2)cs1 do in these assays?
TRAIL sens C8: 55

Results for O=C(N/N=C/c1ccccc1)c1ccco1 ?
PPC-1+TRAIL kill: inactive; TRAIL sens C8: inactive

Results for Cc1nc(CSc2nnc3scc(-c4ccc(Cl)cc4)n23)cs1 ?
FLuc inhib CS: inactive; FLuc stim CS: inactive; PPC-1+TRAIL kill: inactive; TRAIL sens C8: inactive

Results for C=C1C(=O)C=C2CN(C(=O)c3ccccc3)[C@@](Cc3ccc(F)cc3)(C(=O)OC)[C@@H]12 ?
FLuc inhib CS: inactive; FLuc stim CS: inactive; PPC-1+TRAIL kill: inactive; TRAIL sens C8: 73

High-throughput results (PubChem BioAssay)
